Structures are written as SMILES. Calls of active or inactive are those of the source. No cut-off for these calls is given here.

One may read the IC50 as the concentration that gives 50% inhibition. One may read the CC50 as the concentration at which the toxic effect on the cells reaches its halfway point.

Data set [1] deals with T1, Human immunodeficiency virus type 1 reverse transcriptase (Human immunodeficiency virus 1, UniProt Q72547). Kind of data set: Inhibition of RNase H activity of HIV-1 HXB2 reverse transcriptase p66/p51 after 10 mins by fluorescence spectrophotometry. A digest of the protocol:
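His-p66/His-p51 RT from HIV-1 HXB2, 250 ng, with 250 nM 18-nt 3′-fluorescein RNA annealed to 5′-dabsyl DNA. Hydrolysis started by adding hybrid. 37°C, fluorescence (ex 475/em 520 nm) read every minute for 10 min. Percent inhibition from initial rates, plotted against log concentration. Triplicate.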

In data set [2] the target is Human immunodeficiency virus type 1 reverse transcriptase (Human immunodeficiency virus 1) (UniProt Q72547). The data set is described as follows: Binding affinity to HIV-1 HXB2 reverse transcriptase p66/p51 assessed as changes in enzyme orientation on polypurine tract-containing RNA-DNA hybrid by FRET assay. An outline of the steps: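 Single-molecule FRET. Substrate: 21-nt PPT:D2 RNA-DNA primer annealed at 1.2:1 to a biotinylated 50-nt DNA template. Cy5 acceptor near the template 3′ end; Cy3 donor on the RNase H C terminus of p66. His-p66/His-p51 RT is from the HXB2 isolate. Inhibitor was added at 10 μM final.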

For data set [3] the target is unchanged. The data set is described as follows: Inhibition of DNA-dependent DNA polymerase activity of HIV1 HXB2 reverse transcriptase p66/p51at 50 uM after 10 mins by fluorescence spectrophotometry.
The test system of data set [4] is Human immunodeficiency virus 1. Kind of data set: Antiviral activity against HIV-1 isolate RF infected in human CEM-SS cells assessed as inhibition of virus induced cytopathic effect by XTT assay. It counts as functional, organism-based. The following applies: Human immunodeficiency virus 1, isolate RF. A digest of the protocol:
(§1)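 HIV-1 RF isolate in human T-cell line CEM-SS; XTT-based cell viability read-out following Weislow et al.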
(In general: Damage to the host cells serves as the signal in cytopathic effect assays.)

Data set [5] in a line: Cytotoxicity against human CEM-SS cells by XTT assay. It counts as cell-based. A digest of the protocol: as §1
(In general: Tetrazolium dyes change colour on reduction, which living cells bring about.)

The target in data set [6] is Human immunodeficiency virus type 1 reverse transcriptase (Human immunodeficiency virus 1) (UniProt Q72547). The data set is described as follows: Inhibition of RNase H activity of HIV-1 HXB2 reverse transcriptase p66/p51 preincubated with compound and RNA-DNA hybrid substrate followed by addition of magnesium ions.
The target is the same in data set [7]. Kind of data set: Inhibition of RNase H activity of HIV-1 HXB2 reverse transcriptase p66/p51 pre-incubated with RNA-DNA hybrid followed by addition of compound and magnesium ions.
Data set [8] shares this target. The data set is described as follows: Binding affinity to HIV-1 HXB2 reverse transcriptase p66/p51 at increased temperature by Van't Hoff analysis. An outline of the steps: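 His-p66/His-p51 RT (4 nM) and RNA-DNA hybrid (250 nM) were run at 20, 25, 30 and 35°C. The reaction was started with substrate, incubated 30 min and quenched with EDTA. Product fluorescence was read, with quadruplicate dose-response curves at each temperature. Ki was fitted as v_i/v_o = 1/[1 + ([I]/Ki)], simple nontight-binding inhibition.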

Data set [9] concerns the target T1, Human immunodeficiency virus type 1 reverse transcriptase. The data set is described as follows: Inhibition of RNase H activity of HIV-1 reverse transcriptase. An outline of the steps: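 Recombinant His-p66/His-p51 RT (HXB2) was mixed with inhibitor in DMSO, then the reaction was started with 18-bp hybrid (3′-fluorescein RNA/5′-dabsyl DNA). Run at 37°C for 10 min, read ex 475/em 520 nm every minute. IC50 from initial-rate % inhibition vs log[inhibitor], triplicate.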

Another data set deals with Reverse transcriptase (Human immunodeficiency virus 2, UniProt Q06347). Kind of data set: Inhibition of RNase H activity of HIV-2 reverse transcriptase.
Sequence of Reverse transcriptase (Q06347 whole entry): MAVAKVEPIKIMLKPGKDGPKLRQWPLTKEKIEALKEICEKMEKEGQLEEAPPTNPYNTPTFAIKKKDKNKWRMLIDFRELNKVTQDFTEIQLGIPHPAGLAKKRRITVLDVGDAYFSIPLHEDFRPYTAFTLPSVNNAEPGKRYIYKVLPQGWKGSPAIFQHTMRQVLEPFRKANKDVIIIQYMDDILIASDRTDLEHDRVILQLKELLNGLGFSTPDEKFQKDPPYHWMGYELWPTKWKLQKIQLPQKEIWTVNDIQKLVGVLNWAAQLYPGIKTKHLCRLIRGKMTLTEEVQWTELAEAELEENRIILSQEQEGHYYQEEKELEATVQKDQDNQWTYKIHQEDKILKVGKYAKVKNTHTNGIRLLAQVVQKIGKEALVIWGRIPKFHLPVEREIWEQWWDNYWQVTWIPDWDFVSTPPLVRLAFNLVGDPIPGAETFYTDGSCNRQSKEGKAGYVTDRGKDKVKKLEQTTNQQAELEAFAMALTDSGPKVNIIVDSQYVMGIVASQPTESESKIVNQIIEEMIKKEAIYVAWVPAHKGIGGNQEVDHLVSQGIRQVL

As for `COc1ccc(-c2nc3sc(C)c(C)c3c(=O)[nH]2)cc1`, the IC50 in data set [1] is above 100 µM. As to `Cc1onc(-c2ccccc2)c1C(=O)Nc1sc(C)c(C)c1C(N)=O`, in data set [1], the concentration for half-maximal inhibition (IC50) worked out at 2.9 µM. On the same count and under the same terms, as for `Cc1sc(NC(=O)c2ccco2)c(C(N)=O)c1C`, the figure is 3.4 µM; as for `NC(=O)c1c(N)sc2c1CCCC2`, 14 µM; as for `Cc1sc(N)c(C(N)=O)c1C`, above 500 µM.

`Cc1sc2nc(-c3ccc([N+](=O)[O-])cc3)[nH]c(=O)c2c1C` displayed an IC50 in data set [1] of 0.85 µM. Moreover, in data set [2], the outcome was Active. For the same molecule, the inhibition result in data set [3] was “inactive”. On to `COc1ccccc1NC(=O)c1c(NC(=O)Cc2ccccc2)sc2c1CCCCC2`, for which the IC50 was above 500 µM in data set [1] and 54 µM in [4]. In addition, in [5], half-maximal cytotoxicity (CC50) was put at 141 µM.

The molecule `CCOc1ccc(NC(=O)c2c(NC(=O)c3ccco3)sc3c2CCCCC3)cc1` returned an IC50 in data set [1] of 4.2 µM. As to `NC(=O)c1c(N)sc2c1CCC2`, in [1], the IC50 is above 500 µM.

`Cc1ccc(NC(=O)c2c(NC(=O)c3ccccc3F)sc3c2CCCCC3)cc1` showed an IC50 in [1] above 500 µM. With `NC(=O)c1c(N)sc2c1CCCCCC2`, the IC50 in data set [1] was above 500 µM. Regarding `NC(=O)c1ccsc1N`, the IC50 in [1] is above 500 µM. Same read-out and setting: next, `NC(=O)c1c(NC(=O)COc2ccccc2)sc2c1CCCCC2`: 6.9 µM. With `NC(=O)c1c(N)sc2c1CCCCC2`, the inhibition result in data set [6] is “Active”. Moreover, the inhibition entry in data set [7] was “inactive”. Also, the IC50 in data set [4] amounted to 4.3 µM. The same molecule came in with a CC50 in data set [5] of 19.9 µM. Further, the outcome in data set [8] was inactive. In addition, the result in [2] was Active. In turn, `O=C(Nc1sc2c(c1C(=O)Nc1cccc3ccccc13)CCCCC2)c1ccccc1F` came in with an IC50 in [1] above 500 µM.

On to `Cc1cc(Cl)ccc1CCC(=O)Nc1sc(C)c(C)c1C(N)=O`, for which the IC50 in [1] is above 500 µM. As for `Cc1sc(NC(=O)c2ccc3c(c2)OCO3)c(C(N)=O)c1C`, the values for the 50% inhibitory concentration (IC50) in data set [1] and in [4] were 5.1 µM and 19 µM, respectively. The CC50 in data set [5] is 38 µM.

Take `Cc1sc(NC(=O)C2CC3CCC2C3)c(C(N)=O)c1C` (centres undefined): it took 21 µM to reach half-maximal inhibition in data set [1] (IC50). Still for that read-out and setting: next, `CCOc1ccc(NC(=O)c2c(NC(=O)c3ccccc3)sc3c2CCCCC3)cc1`: above 500 µM. Regarding `CC(C)c1ccc(O)c(=O)c(O)c1` [BETA-THUJAPLICINOL], the IC50 (in [9]; against Reverse transcriptase) was 0.25 µM each time. Further, in data set [8], the outcome was inactive. `Cc1sc(NC(=O)c2ccc(Br)o2)c(C(N)=O)c1C`: inhibition in [1] was half-maximal at 1.7 µM (IC50). Still for that read-out and setting: next, `Cc1sc(NC(=O)C2CCCO2)c(C(N)=O)c1C` (centres undefined): 27.3 µM. On to `Cc1sc(NC(=O)c2cccc([N+](=O)[O-])c2)c(C(N)=O)c1C`, for which, in [1], half-maximal inhibition (IC50) required 1.3 µM. Further, the result in [2] was Active. With `Cc1sc2nc(-c3ccccc3)[nH]c(=O)c2c1C`, the IC50 in data set [1] was above 100 µM. On to `Cc1ccc(C(=O)Nc2sc(C)c(C)c2C(N)=O)cc1`, for which the IC50 in [1] was determined as 2.8 µM.
